Shown are actives, neighbours in structure and some others; about 1.9% of the full set was active somewhere.
Rtt109 HAT inh: C. albicans Rtt109 histone acetyltransferase inhibition; Q5AAJ8; purified Rtt109/Vps75, ThioGlo CoA-SH fluorescence, 4 h; inhibition, % at 34.9 µM; hit rate 0.16% among 330,000; AID 540336;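 active = inhibition of at least 50% in every replicate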
FGF22 binding: FGF22 (human) thermal shift binding; Q9HCT0; recombinant FGF22 thermal shift, SYPRO orange fluorescence; percent of sucrose octasulfate shift, DMSO zero; activity (Tm shift, normalised), % at 9.99 µM; hit rate 1.5% among 340,000; AID 651658;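 active = mean Tm shift, scaled 0 neutral to 100 positive control, at about 1.3% or above, every replicate too, limit read from the data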
Efflux pump mplx: blocks antifungal efflux pumps in multiplex yeast assay. S. cerevisiae Candida pump triplex, Nile Red efflux. inhibition, % at 10 µM. hit rate 0.44% among 330,000;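 active = plate passing quality check with inhibition over a set limit, or well fluorescence over plate mean plus 4 SD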;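 note: Nile Red retained in pooled yeast measured as flow cytometry median fluorescence; 0% = buffer negative control and 100% = Enniatin B positive control; higher means more Nile Red kept so more efflux inhibition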
ARFGAP1 inh: rat ARFGAP1 inhibition | Q62848 | Arfgap1-stimulated ARF1 GTP hydrolysis, GDP FP detection | inhibition, % at 16.5 µM | hit rate 0.26% among 360,000 | AID 651572;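 active = inhibition above a per-plate limit, mean inhibition of low control wells plus 3 SD, cut at about 25% in these data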;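 note: 0% = DMSO wells with enzyme and 100% = wells lacking Arfgap1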
Target sequence (Q62848 1-136 limits assumed): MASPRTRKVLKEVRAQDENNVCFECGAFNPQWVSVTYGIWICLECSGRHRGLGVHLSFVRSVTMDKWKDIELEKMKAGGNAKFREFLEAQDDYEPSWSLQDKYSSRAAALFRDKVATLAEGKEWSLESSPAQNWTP
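Material – truncated rat Arfgap1 GAP domain · Buffer or medium – HEPES-based buffer, pH 7.5 · Reagent – human ARF1(Δ1-17)-GTP substrate · Dosing – 16.5 µM single point, 1.26% DMSO · Schedule – GTP hydrolysis reaction 2 h at 25 °C · Technique – GDP detection by fluorescence polarization · Benchmarks – No-Arfgap1 wells (100%) versus DMSO full-reaction wells (0%) · Repeats – single replicate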
ASAP1 GAP inh: ASAP1 ArfGAP inhibition; ASAP1-stimulated ARF1 GTP hydrolysis, GDP FP detection; inhibition, % at 16.5 µM; AID 624377; hit rate 0.19% among 360,000; in the data active = inhibition above about 25%;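 note: 0% = vehicle with enzyme and substrate and 100% = no enzyme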
Target sequence (Q9ULH1 325-724 limits assumed): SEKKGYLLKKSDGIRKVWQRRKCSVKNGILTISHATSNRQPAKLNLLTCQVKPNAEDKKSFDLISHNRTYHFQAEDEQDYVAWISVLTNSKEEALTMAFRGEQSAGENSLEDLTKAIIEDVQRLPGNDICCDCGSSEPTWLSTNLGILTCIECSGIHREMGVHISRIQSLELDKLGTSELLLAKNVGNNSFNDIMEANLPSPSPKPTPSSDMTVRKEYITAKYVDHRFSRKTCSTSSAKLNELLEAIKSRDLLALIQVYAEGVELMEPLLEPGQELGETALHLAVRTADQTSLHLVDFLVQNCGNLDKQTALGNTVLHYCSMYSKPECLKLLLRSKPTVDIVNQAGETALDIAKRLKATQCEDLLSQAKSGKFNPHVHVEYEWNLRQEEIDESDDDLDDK
ARFGAP1 confirm: rat ARFGAP1 inhibition, confirmed; shares compounds with ARFGAP1 inh; ARFGAP1-stimulated ARF1 GTP hydrolysis, GDP tracer FP; inhibition, % at 16.5 µM; hit rate 30% among 890;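 active = average inhibition over triplicates above the hit cutoff set in the earlier primary screen, cut at about 25% in these data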;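 note: 0% = Arfgap1 plus ARF1-GTP with DMSO and 100% = wells lacking Arfgap1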
The depositor's hits bear a star; / = no result shown.

SMILES	Rtt109 HAT inh	FGF22 binding	Efflux pump mplx	ARFGAP1 inh	ASAP1 GAP inh	ARFGAP1 confirm
C=CCNC(=O)CCc1nnc(C2(c3ccc(Cl)cc3)CCC2)o1	/	0	0	11	-4	/
Nn1cnnc1N/N=C\c1ccc(-c2ccccc2[N+](=O)[O-])o1	7	-1	/	27*	-6	4
C[C@@H]1C[C@H]2[C@@H]3CCC4=CC(=O)C=C[C@]4(C)[C@@]3(F)[C@@H](O)C[C@]2(C)[C@@]1(O)C(=O)CO	8	0	0	29*	-1	-3
COc1ccccc1NS(=O)(=O)c1cc2c(cc1C)NC(=O)CO2	-5	0	0	51*	15	6
Cc1cccc(N2C(=O)C(Oc3ccc(Cl)cc3Cl)C2C(=O)O)c1C (stereo unspecified)	-8	/	0	25*	3	-7
CCN1CCN(c2ccc(S(=O)(=O)N3CCCCC3)cc2NC(=O)/C=C/c2ccc(OC)c(OC)c2)CC1	21	0	0	30*	19	45*
CCn1c(SCC(=O)N2CCCCCC2)nc2ccccc2c1=O	13	0	0	-1	-3	/
Cc1cc(Br)cc(C)c1OCC(=O)NNC(=O)c1cccs1	10	0	0	12	-9	/
O=C1CC(c2ccccc2)Sc2ccccc2N1 (stereo unspecified)	-6	/	0	-5	-3	/
Oc1nc(Nc2cccc(Cl)c2)sc1/C=C1\C=Nc2ccccc21	-2	1	0	25*	19	21
COc1ccc(Cl)cc1-c1cc(C(=O)Nc2ccc(Br)cc2)[nH]n1	/	0	/	28*	6	15
C=CC[C@@]12N=C(c3ccc(OCCCO)cc3)O[C@@H]1c1ccccc1CN(CCS(=O)(=O)c1ccccc1)C2=O	/	0	/	/	/	/
O=C(c1noc2c1CSc1ccccc1-2)N1CCN(c2ccc(Cl)cc2)CC1	-13	0	0	-3	-3	/
Nc1ncnc(Nc2ccc(F)cc2)n1	1	/	0	1	1	/
CCN(CC)C(=S)SCC(=O)c1ccccc1	-4	/	0	10	6	/
O=C(Nc1ccc(S(=O)(=O)N2CCOCC2)cc1)c1cc(-c2cc(Cl)ccc2O)n[nH]1	-1	0	0	41*	7	29*
COc1ccc(CNS(=O)(=O)CCNC(=O)c2ccc3c(c2)OCO3)cc1	3	0	0	-4	-15	/
Cn1ncc(SCc2ccccc2)c(Cl)c1=O	-1	0	0	-4	2	/
CCC(COC(=O)Nc1cccc(C)c1C)NC(=O)OCC(C)C (stereo unspecified)	3	/	0	-15	-6	/
CN(C)S(=O)(=O)c1cccc(C(=O)OCC(=O)Nc2sccc2C(N)=O)c1	6	/	0	-4	5	/
CC(C)Cc1ccc(C(C)NC(=O)Cc2ccc(S(=O)(=O)N3CCOCC3)s2)cc1 (stereo unspecified)	-2	0	0	25*	1	4
Cc1ccc2nc(SCC(=O)Nc3cccc(F)c3)nc(=O)n2c1	-3	0	0	54*	32*	47*
O=C(N/N=C/c1cc(Br)ccc1O)Nc1ccccc1	0	/	0	25*	5	14
COc1ccc(NC(=O)Nc2ccc(F)cc2)cn1	2	0	0	25*	-4	3
CCOc1ccccc1C(=O)N(CN1CCCC1=O)c1cccc(Cl)c1	2	/	0	38*	13	7
SMILES	Rtt109 HAT inh	FGF22 binding	Efflux pump mplx	ARFGAP1 inh	ASAP1 GAP inh	ARFGAP1 confirm
Cc1ccc(S(=O)(=O)Oc2ccc(/C=N/N=C3/NC(=O)C(CC(=O)O)S3)cc2)cc1 (stereo unspecified)	10	0	/	2	2	/
O=C(O)CCC(=O)Nc1cccc(C(=O)Nc2cccc(Cl)c2)c1	11	/	0	63*	4	0
C/C(N)=C(/C#N)C(=O)CSc1nncn1-c1ccccc1	-10	0	0	28*	0	0
COc1ccc(CCNC(=O)CN(c2ccccc2OC)S(C)(=O)=O)cc1	2	/	0	28*	-1	-6
COCCn1c(N)c(N(Cc2ccccc2)C(=O)c2ccc3ccccc3c2)c(=O)[nH]c1=O	6	0	0	-2	-3	/
O=[N+]([O-])c1ccc2[nH]c3nc4ccccc4nc3c2c1	-6	0	0	26*	8	37*
CCOc1ccc(NC(=O)c2ccc(S(=O)(=O)N3CCOCC3)cc2)cc1	25	0	0	-2	-6	/
C[C@@H]1CN([C@@H](C)CO)C(=O)c2cc(NC(=O)CCN3CCOCC3)ccc2O[C@H]1CN(C)C(=O)Nc1ccc(C(F)(F)F)cc1	/	0	/	/	/	/
CCNc1nc(NCc2ccccc2)nc(SCC(=O)Nc2ccccc2)n1	-9	/	0	27*	5	8
CN1c2ccsc2/C(=N/Nc2ccccc2)CS1(=O)=O	0	0	0	29*	-2	1
COc1ccc(-n2c(SCC(=O)O)nc3sc4c(c3c2=O)CCCC4)cc1	-6	0	0	35*	20	52*
C(=N\n1cnc2ccccc21)/c1cccnc1	-1	/	0	25*	-6	8
COc1ccc(-n2nc(C)cc2Nc2ccccc2C(=O)O)cc1	16	0	0	25*	-6	0
COc1ccc(-n2cc(CN(C)C(C)c3ccncn3)c(-c3cccc(F)c3)n2)cc1 (stereo unspecified)	6	0	0	27*	7	4
Cc1ccc(Cl)cc1-c1cc(C(=O)Nc2ccc(F)cc2)[nH]n1	/	0	/	0	1	/
CCOC(=O)c1c(C)[nH]c(C)c1C(=O)COC(=O)/C=C/c1ccc(OC(F)F)cc1	4	0	0	19	-2	/
CC1(Cc2ccccc2C#N)C(=O)Nc2cc(-c3ccccc3Cl)ccc21 (stereo unspecified)	/	0	/	10	8	/
COC(=O)/C(C#N)=C/c1ccc(C)o1	-22	0	0	25*	7	-4
Cc1ccc(S(=O)(=O)NCC(c2ccc3c(c2)OCO3)N2CCOCC2)cc1 (stereo unspecified)	-4	0	0	9	8	/
COc1ccc(-c2[nH]ncc2CN(C)CCN2CCOCC2)cc1F	4	0	0	0	9	/
CCOC(=O)C1=C(CBr)NC(=O)NC1C (stereo unspecified)	3	0	0	33*	9	0
Cc1cc(C)c2nc(C)cc(N/N=C/c3ccc(O)cc3)c2c1	10	0	0	26*	12	40*
CCOc1ccc2oc(C(=O)OCC(=O)N3CCCC(C)C3)c(C)c2c1 (stereo unspecified)	15	0	0	33*	19	33*
Cc1noc(C)c1S(=O)(=O)Nc1ccc(C(=O)NC2CCCCC2C)cc1 (stereo unspecified)	-1	/	0	-4	1	/
Cc1nc2c(c(-c3ccccc3)c1C#N)C(=O)c1ccccc1-2	6	/	0	-4	-6	/
